PMC10753860 (European journal of medicinal chemistry, 2023)
pEC50: −log10 of the molar value.

What was measured:
[1] = tested on: HBV replication in AML12HBV10 cells; assay: Antiviral dot blot hybridization assay of HBV DNA in AML12HBV10 cells; assay type: cell-based, hepatitis B virus (mouse hepatocyte-derived cell line)
[2] = tested on: HBV capsid assembly and pgRNA encapsidation in AML12HBV10 cells; assay: Mode of action study in AML12HBV10 cells; assay type: cell-based, hepatitis B virus (mouse hepatocyte-derived cell line); conditions: 2 days, ETV 1 μM; for amount of encapsidated pgRNA / viral DNA replication intermediates: Bay 41-4109 2 μM, DVR-23 5 μM; for amount of encapsidated pgRNA / viral DNA replication intermediates / amount of total viral RNA / amount of core protein: 17 or 18 1 or 5 μM; for amount of encapsidated pgRNA / amount of total viral RNA: Northern blot; for viral DNA replication intermediates: Southern blot; for amount of core protein: Western blot
Method in brief: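 Mouse hepatocyte-derived AML12HBV10 cells carry a tetracycline-inducible, envelope-deficient HBV genome. They were seeded in 24-well plates, kept with tet (negative control) or without it for 24 h, then DMSO- or compound-treated for 48 h. Read-outs: total RNA and encapsidated pgRNA by Northern blot (rRNA loading); Cp by Western blot with antibody to its C-terminal 14 residues (β-actin loading); capsids and core DNA by native agarose particle gel.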

[3] = tested on: HBV replication in AML12HBV10 cells; conditions: HBV AML12HBV10 cell line; cited from earlier work

O=C(Nc1cc(F)c(F)c(F)c1)N1CCN(C(=O)Nc2ccc(F)c(Cl)c2)c2ccccc21 [Compound 95, N^1-(3-chloro-4-fluorophenyl)-N^4-(3,4,5-trifluorophenyl)-2,3-dihydroquinoxaline-1,4-dicarboxamide]
anti-HBV activity (in words) ([1]; AML12HBV10 cells): sub-micromolar activities

COC(=O)C1=C(C)NC(c2ncc(F)cc2F)=N[C@H]1c1ccc(F)cc1Cl [Bay 41-4109]
amount of encapsidated pgRNA [2]: significantly reduced
viral DNA replication intermediates [2]: viral DNA replication was inhibited

O=C(Nc1ccc(F)c(Cl)c1)c1cccc2c1OCCO2 [38017 (8)]
EC50 (in words) [3]: sub-micromolar

O=C(Nc1ccc(F)c(Cl)c1)N1CC(CN2CCC(F)(F)CC2)N(C(=O)Nc2ccc(F)c(Cl)c2)c2ccccc21 (stereo not drawn) [Compound 98, N^1,N^4-bis(3-chloro-4-fluorophenyl)-2-((4,4-difluoropiperidin-1-yl)methyl)-2,3-dihydroquinoxaline-1,4-dicarboxamide]
anti-HBV activity (in words) ([1]; AML12HBV10 cells): did not help to improve the activity significantly

O=C(Nc1ccc(F)c(Cl)c1)N1CC(CN2CCC(F)(F)C2)N(C(=O)Nc2ccc(F)c(Cl)c2)c2ccccc21 (stereo not drawn) [Compound 97, N^1,N4-bis(3-chloro-4-fluorophenyl)-2-((3,3-difluoropyrrolidin-1-yl)methyl)-2,3-dihydroquinoxaline-1,4-dicarboxamide]
anti-HBV activity (in words) ([1]; AML12HBV10 cells): did not help to improve the activity significantly

O=C(Nc1ccc(F)c(Cl)c1)N1CCNc2ccccc21 [Compound 17, N-(3-chloro-4-fluorophenyl)-3,4-dihydroquinoxaline-1(2H)-carboxamide]
amount of total viral RNA [2]: did not alter
amount of core protein [2]: did not alter
amount of encapsidated pgRNA [2]: drastically reduced
viral DNA replication intermediates [2]: drastically reduced

O=C(Nc1ccc(F)c(Cl)c1)N1c2ccccc2NCC1CN1CCOCC1 (stereo not drawn) [Compound 71, N-(3-chloro-4-fluorophenyl)-2-(morpholinomethyl)-3,4-dihydroquinoxaline-1(2H)-carboxamide]
anti-HBV activity (in words) ([1]; AML12HBV10 cells): reduced the activity significantly

O=S(=O)(Nc1ccc(F)c(Cl)c1)N1CCNc2ccccc21 [Compound 26, N-(3-chloro-4-fluorophenyl)-3,4-dihydroquinoxaline-1(2H)-sulfonamide]
anti-HBV activity (in words) ([1]; AML12HBV10 cells): loss of activity

O=C(Nc1ccc(F)c(Cl)c1)N1CCN(C(=O)Nc2ccc(F)c(Cl)c2)c2ccccc21 [Compound 18, N^1,N^4-bis(3-chloro-4-fluorophenyl)-2,3-dihydroquinoxaline-1,4-dicarboxamide]
amount of total viral RNA [2]: did not alter
amount of core protein [2]: did not alter
amount of encapsidated pgRNA [2]: drastically reduced
viral DNA replication intermediates [2]: drastically reduced

O=C1CN(C(=O)Nc2ccc(F)c(Cl)c2)c2ccccc2N1 [Compound 29, N-(3-chloro-4-fluorophenyl)-3-oxo-3,4-dihydroquinoxaline-1(2H)-carboxamide]
anti-HBV activity (in words) ([1]; AML12HBV10 cells): inactive

O=C(Nc1ccc(F)c(C(F)(F)F)c1)N1c2ccccc2NCC1CN1CCC(F)(F)CC1 (stereo not drawn) [Compound 87, 2-((4,4-difluoropiperidin-1-yl)methyl)-N-(4-fluoro-3-(trifluoromethyl)phenyl)-3,4-dihydroquinoxaline-1(2H)-carboxamide]
anti-HBV activity (in words) ([1]; AML12HBV10 cells): moderate sub-micromolar

O=C(Nc1ccc(F)c(Cl)c1)N1CCCCc2ccccc21 [Compound 32, N-(3-chloro-4-fluorophenyl)-2,3,4,5-tetrahydro-1H-benzo[b]azepine-1-carboxamide]
anti-HBV activity (in words) ([1]; AML12HBV10 cells): diminished the activity

C=C1[C@H](CO)[C@@H](O)C[C@@H]1n1cnc2c(=O)[nH]c(N)nc21 [ETV, Entecavir]
amount of total viral RNA [2]: did not alter
amount of core protein [2]: did not alter
amount of encapsidated pgRNA [2]: did not alter
viral DNA replication intermediates [2]: drastically reduced
amount of capsid-associated viral DNA ([2]; particle gel assay): drastically reduced

O=C(Nc1ccc(F)c(C(F)F)c1)N1CCNc2ccccc21 [Compound 35, N-(3-(difluoromethyl)-4-fluorophenyl)-3,4-dihydroquinoxaline-1(2H)-carboxamide]
anti-HBV activity (in words) ([1]; AML12HBV10 cells): improved the potencies

O=C(Nc1ccc(F)c(Cl)c1)N1c2ccccc2NCC1c1ccccc1 (stereo not drawn) [Compound 74, N-(3-chloro-4-fluorophenyl)-2-phenyl-3,4-dihydroquinoxaline-1(2H)-carboxamide]
anti-HBV activity (in words) ([1]; AML12HBV10 cells): sub-micromolar activity

O=C(Nc1ccc(F)c(Cl)c1)C1CCNc2ccccc21 (stereo not drawn) [Compound 23, N-(3-chloro-4-fluorophenyl)-1,2,3,4-tetrahydroquinoline-4-carboxamide]
anti-HBV activity (in words) ([1]; AML12HBV10 cells): loss of activity

O=C(Nc1ccc(F)c(Cl)c1)N1CCc2ccccc21 [Compound 30, N-(3-chloro-4-fluorophenyl)indoline-1-carboxamide]
anti-HBV activity (in words) ([1]; AML12HBV10 cells): maintained activity

CCC(C)NS(=O)(=O)c1ccc(F)c(C(=O)Nc2ccc(F)c(F)c2)c1 (stereo not drawn) [DVR-23]
amount of encapsidated pgRNA [2]: significantly reduced
viral DNA replication intermediates [2]: viral DNA replication was inhibited

O=C(Nc1cccc(Cl)c1)N1c2ccccc2NCC1CN1CCC(F)(F)CC1 (stereo not drawn) [Compound 89, N-(3-chlorophenyl)-2-((4,4-difluoropiperidin-1-yl)methyl)-3,4-dihydroquinoxaline-1(2H)-carboxamide]
anti-HBV activity (in words) ([1]; AML12HBV10 cells): moderate sub-micromolar

O=C(Nc1ccc(F)c(Cl)c1)N1CCCc2ccccc21 [Compound 27, N-(3-chloro-4-fluorophenyl)-3,4-dihydroquinoline-1(2H)-carboxamide]
reduction of activity relative to 17 ([1]; AML12HBV10 cells, replacement of 4-N with CH2): 3 fold

CC1(C)CCN(CC2CNc3ccccc3N2C(=O)Nc2ccc(F)c(Cl)c2)CC1 (stereo not drawn) [Compound 76, N-(3-chloro-4-fluorophenyl)-2-((4,4-dimethylpiperidin-1-yl)methyl)-3,4-dihydroquinoxaline-1(2H)-carboxamide]
anti-HBV activity (in words) ([1]; AML12HBV10 cells): loss of activity

NC1CCN(C(=O)Nc2ccc(F)c(Cl)c2)c2ccccc21 (stereo not drawn) [Compound 28, 4-Amino-N-(3-chloro-4-fluorophenyl)-3,4-dihydroquinoline-1(2H)-carboxamide]
anti-HBV activity (in words) ([1]; AML12HBV10 cells): no activity was observed

O=C(Nc1ccc(F)c(Cl)c1)N1CCN[C@H]2CCCC[C@H]21 (relative stereo) [Compound 34, Cis-N-(3-chloro-4-fluorophenyl)octahydroquinoxaline-1(2H)-carboxamide]
anti-HBV activity (in words) ([1]; AML12HBV10 cells): loss of activity

O=C(Nc1ccc(F)c(Cl)c1)N1CCN(C(=O)Nc2cc(Cl)c(F)cc2F)c2ccccc21 [Compound 96, N^1-(5-chloro-2,4-difluorophenyl)-N^4-(3-chloro-4-fluorophenyl)-2,3-dihydroquinoxaline-1,4-dicarboxamide]
anti-HBV activity (in words) ([1]; AML12HBV10 cells): sub-micromolar activities

N#Cc1cc(NC(=O)N2c3ccccc3NCC2CN2CCC(F)(F)CC2)ccc1F (stereo not drawn) [Compound 86, N-(3-cyano-4-fluorophenyl)-2-((4,4-difluoropiperidin-1-yl)methyl)-3,4-dihydroquinoxaline-1(2H)-carboxamide]
pEC50 ([1]; Hepatitis B virus, AML12HBV10, in Mus musculus): ~7.00

O=C(NCc1cccc(Cl)c1)N1CCNc2ccccc21 [Compound 44, N-(3-chlorobenzyl)-3,4-dihydroquinoxaline-1(2H)-carboxamide]
anti-HBV activity (in words) ([1]; AML12HBV10 cells): reduced the activity

O=C(Cc1ccc(F)c(Cl)c1)N1CCNc2ccccc21 [Compound 45, 2-(3-chloro-4-fluorophenyl)-1-(3,4-dihydroquinoxalin-1(2H)-yl)ethanone]
anti-HBV activity (in words) ([1]; AML12HBV10 cells): loss of activity
